The values that follow come from the EternaBench riboswitch data.

The series relates to MS2 coat protein. Put plainly: apparent Kd, MS2 coat protein; higher = weaker binding; RNA-MaP array; FMN 200 µM where present. An outline of the steps:
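The apparent Kd comes from binding curves fitted cluster by cluster, filtered, and summarised as a median. Those curves followed SNAP-549-labelled MS2 coat protein from 0.7 or 1.5 nM, doubling to 3 µM, on Illumina sequencing-chip clusters where stalled E. coli RNA polymerase had transcribed the designs, without and then with constant ligand. The buffer was 100 mM Tris-HCl pH 7.5, 80 mM KCl, 4 mM MgCl2, BSA, DTT, yeast tRNA and Tween-20, and green signal was normalised to red-channel RNA signal and control-cluster median Fmax.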

[1] abbreviates: designed as: OFF switch for flavin mononucleotide, no ligand.
The mark [2] stands for this setting: ligand present: flavin mononucleotide, designed as: OFF switch for flavin mononucleotide.
Setting [3] is: designed as: ON switch for flavin mononucleotide, no ligand.
The mark [4] stands for this setting: ligand present: flavin mononucleotide, designed as: ON switch for flavin mononucleotide.

One may read the apparent Kd as a dissociation constant that holds for the conditions of the assay.

On to “AAGUGUGCCUAGGAUAUGUUCGGCCAAGGUCAUACAGAAGGAGGCACAUGAGGAUCACCCAUGUAGUGUCCAAC”, for which the “apparent Kd” value by setting is: under setting [1], 118 nM; under setting [2], 29.4 nM.
For the sequence “UGGUAACAUGAGGAUCACCCAUGUCAGGAUAUCAGUAAGAAUAGAUGAGAGUAGAAGAUGAGAAGGGACUAUAU”, the “apparent Kd” value under setting [1] was found to be 29.4 nM and the “apparent Kd” value under setting [2] stood at 24.4 nM.
The like results for “AAGUAGGUAGGAUAUACAUGGAUAUACAUUCAUGUGGACCUACAUGAGGAUCACCCAUGUAGAAGGACCUAAUA” were, in that order, 43.2 nM and 41.6 nM.
For the sequence “GAGCGAAAGCUCAAUGUCGAUAGCAGAAGGACAUGAAAACAUGAAAUAACAUGAGGAUCACCCAUGUAGGAUAUGCUAUCGACU”, the “apparent Kd” value under setting [1] turned out to be 17.9 nM and the “apparent Kd” value under setting [2] was 279 nM.
The like results for “GCCUCACAUGAGGAUCACCCAUGUCAGGAUAUAGGAGGCGAUAGAAAUCCUACCGCCGCUAGAAGGGACUGGCA” were, in that order, 39.8 nM and 91.2 nM.
The like results for “CGGCGGAAGCAGAAGGCAUGAACGGACAUGAGGAUCACCCAUGUUGGAAACUCAUGCCCGAAAGAUGAGGAUAUGCGUCCGGGU” were, in that order, 71.7 nM and 18.5 nM.
The like results for “GUGUACAGAGGAUAUACUGGAGCUAGGAAACUAGCAACUUCACAUGAGGAUCACCCAUGUAGAAGGCUGUACAC” were, in that order, 17.1 nM and 65.7 nM.
Turning to “CCUUUGAAGAUCCUAGUUUUCGACAUGAGGAUCACCCAUGUGCAGGAUAUCGUGCCAGUGCUGUGCGAGAAGGGCAGUCUCUGC”, the “apparent Kd” value runs as follows: under setting [1], 63.2 nM; under setting [2], 70.9 nM.
The like results for “CUAAUGUGAGGAUAUGGUGUUGAUCACAGGAAAAAGAUUCUCCAGAAGGCACAUGAGGAUCACCCAUGUAGUGA” were, in that order, 65.6 nM and 175 nM.
On to “GCCAUCACAUGAGGAUAUGCUCCCGUUUCGGGAGCAGAAGGCAUGUCAUAAGACAUGAGGAUCACCCAUGUAGUUAAGAUGGCA”, for which the “apparent Kd” value by setting is: under setting [3], 375 nM; under setting [4], 13.3 nM.
Regarding “UGUCGGUAGUAGAAGGGUAAGACAUGAGGAUCACCCAUGUGAUUUGGGUAUACAGGAUAUGCUUAUAUAUAAGAUUAAAUUAUU”, the “apparent Kd” value by setting is: under setting [1], 674 nM; under setting [2], 470 nM.
The like results for “GUAUCGUGAGGAUAUCAUGAUUGACUUAAUUUAUGUCAGCGUGAGAAGGCACAUGAGGAUCACCCAUGUGAUUA” were, in that order, 22.8 nM and 54.8 nM.
The like results for “CAGUAGAUCCGAGGAUAUACAAUCCGGAAACGGUACAUGAGGAUCACCCAUGUAGAAGGCGGAUCUACAGGUACUAAAGUACCA” were, in that order, 5.77 nM and 7.65 nM.
Turning to “ACAUACAUUCGAGGAUAUCGGUGAUAAAUUUUACGAGAAGGCGAUUUACGGCAUAAUGCUGUAGACAUGAGGAUCACCCAUGUA”, the “apparent Kd” value was 71.5 nM under setting [3] and 39.2 nM under setting [4].
The like results for “CGUCGAUACCAGAAGGACAUGAGGAUCACCCAUGUAGGAUAUGGGUGACCGGGAUGGCAGACACGGUGCCCGGGCACAUGCGAC” were, in that order, 28.9 nM and 9.54 nM.
For “CUGAUGUGAGGAUAUCUAAAAGAAACUGGGCAAAUACCCAGAGAGAAGGCACAUGAGGAUCACCCAUGUAACGA”, the “apparent Kd” value is 21.3 nM under setting [1] and 86.8 nM under setting [2].
The like results for “AUGUCGCUAGGAGGAUAUACAUGAUCUCGCACAUGUACCGCUCACGCCACAUGAGGAUCACCCAUGUAGAAGGCCUAGAGAGGU” were, in that order, 18.6 nM and 54.8 nM.
With “CUUAAAGACGAGAAGGCUGAUUUGACAUGAGCGUCAGCCGUGUAACAUGAGGAUCACCCAUGUGCGGAGGAUAUUGAUCUUGAG”, the “apparent Kd” value worked out at 12.3 nM under setting [3] and 13.9 nM under setting [4].
For the sequence “GCAGCGUAUGUAGGAUAUCGGUCAGAUUCUGAUCGAGAAGGACAUGAGGAUCACCCAUGUAAAUUACCGACUUUGUCGGGCUGC”, the “apparent Kd” value is, setting by setting: under setting [1], 6.73 nM; under setting [2], 8.18 nM.
The like results for “UAUAUAUAGUAAGGAUAUGUAUUAAUUUUAUAAACAGAAGGUACUGACAUGAGGAUCACCCAUGUUUUAGUGUGGGCAUGUAGA” were, in that order, 102 nM and 169 nM.
For “UUUAGUUGCGGGCAGGAUAUGUAUUAAAAUACAUGAGGAUCACCCAUGUGCGGGUAUAACACCCGACAGAAGGGCCAAUCGCGAC”, the “apparent Kd” value under setting [3] is 322 nM and the “apparent Kd” value under setting [4] is 33.3 nM.
Consider “CUCUUGUGAGGAUAUCAGGUGUGCUAGCGUACUGGUACAUCUGAGAAGGCACAUGAGGAUCACCCAUGUUUCUU”, for which the “apparent Kd” value came to 97.7 nM under setting [1] and 72.3 nM under setting [2].
As for “UUUACAUGAGGAUCACCCAUGUCUGUCACCCAUGUGUGCAAUCAGGAUAUGAUCUCAAGAAUGAAUUAGAAGGGAUAACAUGAG”, the “apparent Kd” value is, setting by setting: under setting [3], 182 nM; under setting [4], 194 nM.
For the sequence “AAUAAACUCACAGGAUAUAGCAUAGUCGGCGUGAACUUAAUGGCGACUAUGCUAGAAGGGUGACCACAUGAGGAUCACCCAUGU”, the “apparent Kd” value under setting [3] was found to be 710 nM and the “apparent Kd” value under setting [4] came out at 149 nM.
For the sequence “GGUACUCAAAGAGUACCAAUACGAACAUGAGGAUCACCCAUGUAGGAUAUGCUACUCAAAGAGUAGCAGAAGGAUAUGUGUCUA”, the “apparent Kd” value by setting is: under setting [1], 16.5 nM; under setting [2], 17.5 nM.
In the case of “AGCGCGGUCCACUUGGACGCCUACGAGGAUAUCCUGUCACAUGAGGAUCACCCAUGUAGGCACAUGGAGAAGGCGUAGAAAUCA”, the “apparent Kd” value is 60.9 nM under setting [3] and 7.22 nM under setting [4].
For the sequence “ACGUGUCGUGUAGGAUAUGACACAGGAAACUGGUCAGAAGGACAUGAGGAUCACCCAUGUAGAGUGUGUAAGGAUGACGUAUGC”, the “apparent Kd” value is, setting by setting: under setting [1], 52 nM; under setting [2], 199 nM.
The like results for “UUUUUAUAACAAGGAUAUACUAAACAUGAGGAUCACCCAUGUAAUAUUAUGAGUGAGAGAGAGAAGUAGAAGGUGUAUUAUUUU” were, in that order, 96 nM and 120 nM.
The like results for “UGUGUGUGGCAGGAUAUUCCGGUCGUUGGUCGGGAAGAAGGGUCUACAUGAGGAUCACCCAUGUGACCGGUUGA” were, in that order, 27 nM and 27.5 nM.
The like results for “CAGGAUAGAGGAUAUACAUAGAUACAGAUUCAUAUAAUCCUACAUGAGGAUCACCCAUGUAGAAGGCUAUCCUG” were, in that order, 15 nM and 46.4 nM.
On to “GGUAAGAAGUGCGUGAGCUACUUGAGAAGGCGACAUGAGGAUCACCCAUGUCUGUUCCUCAAGUUCGAGGAUAUCAGGUAGUUG”, for which the “apparent Kd” value turned out to be 7.42 nM under setting [1] and 9.06 nM under setting [2].
The like results for “AACAAGUCAGGAUAUGUUAAAGGUUACGAAAGGGAUAAAGGGCAGAAGGGACAUGAGGAUCACCCAUGUAAUAA” were, in that order, 58 nM and 50.2 nM.
The like results for “GGGCUCGGUGUGAGGAUAUUGGGUCUGAAAGGGCUCGAGAAGGCACAUGAGGAUCACCCAUGUAAGCUGGGUCU” were, in that order, 42.7 nM and 37.3 nM.
The like results for “AUUAAUCAGCAGGAUAUAAGUAUCUGAAGGUGGUUAGAAGGGCUGACAUGAGGAUCACCCAUGUGCUCUUCGUG” were, in that order, 11.7 nM and 18.8 nM.
Take “CCACGGUAUGUAGGAUAUGCAUAGCAUUGCUAUGCAGAAGGACAUGAGGAUCACCCAUGUAUGUAUUCCAUACUAAUCCCGUGC”: the “apparent Kd” value reads like this: under setting [1], 6.42 nM; under setting [2], 6.37 nM.
The like results for “CCCUCACAUGAGGAUCACCCAUGUUAGGAUAUCCACCGUUGAUGGUGCCGAAUCGGUAGGAGAAGGAACAUACA” were, in that order, 23.2 nM and 54.6 nM.
With “UUGGACGUCGUAGGAUAUGUAGGAUAUUCCUACAUGAGGAUCACCCAUGUUGACAUGGAUGAAGGACAGAAGGACGAUGUCCAU”, the “apparent Kd” value under setting [3] is 276 nM and the “apparent Kd” value under setting [4] stood at 357 nM.
For “CGGCCGGAUCGAGGAUAUAAGUCUAGGACAUGAGGAUCACCCAUGUAUGUCUUAGAAGGCGAUCCGGCCAGCCUGUUACAGGCA”, the “apparent Kd” value runs as follows: under setting [3], 32.9 nM; under setting [4], 6.18 nM.
On to “UUGAUUAGAAGUUAACAUGAGGAUCACCCAUGUAUUGGAUCAGAGGAUAUGCAUGUUUGAUAGUAGCAGAAGGCUGAUGGUGGA”, for which the “apparent Kd” value under setting [3] was 53.5 nM and the “apparent Kd” value under setting [4] turned out to be 61.6 nM.
With “GUGGUGAAUUAAGGAUAUCGAGUCUAGAUGUUAAACAUGAGGAUCACCCAUGUGGGUUGCGGUGUCGAGAAGGUAAUUUACGGG”, the “apparent Kd” value was 64.3 nM under setting [3] and 33.9 nM under setting [4].
Consider “GUGCAAUGAGGAUAUACGUUGGUGAACAUCUGUGUGCUCCUACAUGAGGAUCACCCAUGUAGAAGGCAUGUCAC”, for which the “apparent Kd” value was 11.4 nM under setting [1] and 17.1 nM under setting [2].
The like results for “UUGUUCUGAGGAUAUACAUGAGGAUCACCCAUGUGUUUCAGCUAGGAGACUAGCGAAAGUAGAAGGCUGUUCUC” were, in that order, 16.7 nM and 17.9 nM.
In the case of “AAUUGGAUGCAGAAGGCAUGGACGACUCGUCAAAUUAACAUGAGGAUCACCCAUGUCAAAAGACAUGAGGAUAUGCAUCCUAAA”, the “apparent Kd” value under setting [3] turned out to be 189 nM and the “apparent Kd” value under setting [4] came to 12.6 nM.
In the case of “GAGAAGUCAGGAUAUGCAUGGCGGGACUUGCGUCGUGGCGUGCAGAAGGGACAUGAGGAUCACCCAUGUGGAGA”, the “apparent Kd” value is 125 nM under setting [1] and 291 nM under setting [2].
As to “AGAUGACAAAGUCAUCUCGCUUUGACAUGAGGAUCACCCAUGUAGGAUAUAUUACUCAAAGAGUAAUAGAAGGACAUGUGUCUU”, the “apparent Kd” value under setting [1] worked out at 37.2 nM and the “apparent Kd” value under setting [2] is 104 nM.
The like results for “GUUGGGUGUCAUGUCGCACAUGAGGAUCACCCAUGUAGGAGGUAGGAUAUCCACGAGAAACAAGAGGAGAAGGGCCAUUAGCGU” were, in that order, 23.5 nM and 29.2 nM.
The like results for “CUCCUACAUGAGGAUCACCCAUGUCAGGAUAUCUCAGUAGCACCUAAAGGUGCUACCCAGAGAAGGGACGUGCA” were, in that order, 11.6 nM and 15.5 nM.
For the sequence “CAGGUAGACUGAGGAUAUACAUCUCUGGGCAAACCAGAGUAAAAUUCGACAUGAGGAUCACCCAUGUAGAAGGCAGUCUGCCUG”, the “apparent Kd” value is 17 nM under setting [1] and 24.1 nM under setting [2].
